Measurements taken from ChEMBL document CHEMBL4257472, “Antitumor effect of sikokianin C, a selective cystathionine β-synthase inhibitor, against human colon cancer in vitro and in vivo” (Medchemcomm, 2018).
Blank lines part the entries; values can stand above or below the molecule they belong to. Active and inactive are the calls of the source. The rule behind the calls is not given here.

Tests used:
Homo sapiens [1] = organism: Homo sapiens; test: Selectivity ratio of IC50 for human CBS Y308A mutant to IC50 for full-length GST-fused human CBS
HT-29 [2] = test: Antiproliferative activity against human HT-29 cells harboring CBS SiRNA after 24 hrs by CCK8 assay; type: functional, cell-based; details: HT-29, 24 h
Method in brief: (§1)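 HT29 cells grown in DMEM with 10% FBS and 1% penicillin–streptomycin, 37 °C, 5% CO2. Seeded at 1 × 10^4 cells/well, cultured 24 h, then exposed to varying compound concentrations for 24 h. CCK-8 added for 2 h at 37 °C and OD450 read. Viability expressed as % of untreated medium control. IC50 fitted from means ± SD (n = 4). Knockdown cells were transfected with CBS siRNA for 48 h beforehand.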

HT-29 [3] = test: Antitumor activity against human HT-29 cells xenografted in sc dosed BALB/c nude mouse assessed as tumor growth inhibition administered once daily for 6 days followed by 1 day interval and subsequent dosing for 6 days; type: functional, organism-based
Method in brief: (§2)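 Male BALB/c nude mice, five weeks old, given s.c. HT29 cells (100 μL of 1 × 10^7 cells/mL) in the right armpit. Randomized when tumours reached about 100 mm3. Daily s.c. dosing at 3 or 10 mg/kg/d, vehicle 1% DMSO with 0.5% carboxymethylcellulose in PBS, 6 d on and 1 d off, 12 treatments in total, n = 6. Tumour volume by calipers (0.5 × L × W²) and body weight monitored. Tumours excised and weighed on day 28.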

[4] = molecular target: T1, Cystathionine beta-synthase (Homo sapiens, UniProt P35520); test: Inhibition of full-length GST-fused human CBS assessed as reduction in H2S production using […] as substrate preincubated for 3 mins followed by substrate addition measured in presence of Triton X-100
T1 sequence (P35520 whole entry): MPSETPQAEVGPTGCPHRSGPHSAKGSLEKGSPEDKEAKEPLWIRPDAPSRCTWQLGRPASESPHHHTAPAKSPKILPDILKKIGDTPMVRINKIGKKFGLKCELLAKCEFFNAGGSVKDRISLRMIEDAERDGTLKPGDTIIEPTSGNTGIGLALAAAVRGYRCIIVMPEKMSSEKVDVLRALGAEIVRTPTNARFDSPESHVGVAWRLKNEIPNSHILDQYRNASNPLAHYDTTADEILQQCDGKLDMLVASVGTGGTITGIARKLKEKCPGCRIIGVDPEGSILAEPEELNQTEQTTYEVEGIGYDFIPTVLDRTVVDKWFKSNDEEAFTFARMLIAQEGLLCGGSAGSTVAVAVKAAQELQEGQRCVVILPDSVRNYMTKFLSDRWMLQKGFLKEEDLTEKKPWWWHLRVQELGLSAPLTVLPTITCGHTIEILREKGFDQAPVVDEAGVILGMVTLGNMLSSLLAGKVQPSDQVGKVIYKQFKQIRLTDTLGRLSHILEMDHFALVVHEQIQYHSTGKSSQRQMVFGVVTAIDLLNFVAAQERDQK
Method in brief: (§3)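 Lead sulfide H2S assay on purified human CBS (5 μg, wild-type or alanine mutant) in 200 μL of 50 mM HEPES pH 7.4 with 5% DMSO and 0.4 mM lead nitrate. Enzyme and 2 mM homocysteine preincubated 3 min at 37 °C, then 2 mM cysteine added. Lead sulfide read at 390 nm (ε 5500 M−1 cm−1). Activity is relative to a DMSO control, mean ± SD (n = 3). The detergent test included 0.01% Triton X-100.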

HT-29 [5] = test: Antiproliferative activity against human HT-29 cells after 24 hrs by CCK8 assay; type: functional, cell-based; details: HT-29, 24 h; method in brief: as §1
HT-29 [6] = test: Induction of apoptosis in human HT-29 cells at 0.5 uM after 24 hrs by Annexin V-FITC/propidium iodide staining based flow cytometry relative to control; type: functional
Method in brief: (§4)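 HT29 cells seeded at 5 × 10^5 per well and treated 24 h with 0.5, 1 or 2 μM compound. Cells trypsinized, washed in cold PBS, stained with FITC–Annexin V and PI for 15 min in the dark at room temperature. 10 000 cells analysed by flow cytometry. Annexin V-positive percentage reported as mean ± SD of three independent experiments.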

HT-29 [7] = test: Antitumor activity against human HT-29 cells xenografted in BALB/c nude mouse assessed as reduction in tumor weight at 10 mg/kg, sc administered once daily for 6 days followed by 1 day interval and subsequent dosing for 6 days relative to control; type: functional; set-up: scale not given: the % may be the effect or the level left; method in brief: as §2
Mus musculus [8] = test: Toxicity in BALB/c nude mouse xenografted with human HT-29 cells assessed as effect on body weight at 3 to 10 mg/kg, sc administered once daily for 6 days followed by 1 day interval and subsequent dosing for 6 days; type: organism-based; details: in vivo; method in brief: as §2
[9] = molecular target: Cystathionine beta-synthase (Homo sapiens, UniProt P35520, Y308A); test: Inhibition of human CBS Y308A mutant assessed as reduction in H2S production using 2 mM […] as substrate preincubated for 3 mins followed by substrate addition; method in brief: as §3
Cystathionine beta-synthase (Homo sapiens, UniProt P35520, Y308A), sequence (P35520 whole entry Y308A): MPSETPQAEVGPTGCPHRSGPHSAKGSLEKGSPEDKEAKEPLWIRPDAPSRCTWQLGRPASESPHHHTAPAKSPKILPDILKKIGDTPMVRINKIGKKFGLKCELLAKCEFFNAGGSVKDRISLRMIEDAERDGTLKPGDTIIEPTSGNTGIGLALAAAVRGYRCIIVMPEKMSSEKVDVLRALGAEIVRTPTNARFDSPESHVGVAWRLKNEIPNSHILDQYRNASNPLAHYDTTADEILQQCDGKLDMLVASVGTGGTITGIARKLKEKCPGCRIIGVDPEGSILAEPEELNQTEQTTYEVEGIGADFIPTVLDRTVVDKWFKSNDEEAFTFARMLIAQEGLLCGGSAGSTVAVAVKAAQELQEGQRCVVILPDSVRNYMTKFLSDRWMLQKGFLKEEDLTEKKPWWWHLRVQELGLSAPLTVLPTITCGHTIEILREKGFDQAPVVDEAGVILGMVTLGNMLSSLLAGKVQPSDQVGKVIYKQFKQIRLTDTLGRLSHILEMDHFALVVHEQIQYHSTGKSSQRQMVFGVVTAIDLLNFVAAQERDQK

HT-29 [10] = test: Induction of apoptosis in human HT-29 cells after 24 hrs by Annexin V-FITC/propidium iodide staining based flow cytometry; type: functional, cell-based; method in brief: as §4
[11] = molecular target: Cystathionine beta-synthase (Homo sapiens, UniProt P35520, H203A); test: Inhibition of human CBS H203A mutant assessed as reduction in H2S production using […] preincubated for 3 mins followed by substrate addition; method in brief: as §3
Cystathionine beta-synthase (Homo sapiens, UniProt P35520, H203A), sequence (P35520 whole entry H203A, the tested form may be a part): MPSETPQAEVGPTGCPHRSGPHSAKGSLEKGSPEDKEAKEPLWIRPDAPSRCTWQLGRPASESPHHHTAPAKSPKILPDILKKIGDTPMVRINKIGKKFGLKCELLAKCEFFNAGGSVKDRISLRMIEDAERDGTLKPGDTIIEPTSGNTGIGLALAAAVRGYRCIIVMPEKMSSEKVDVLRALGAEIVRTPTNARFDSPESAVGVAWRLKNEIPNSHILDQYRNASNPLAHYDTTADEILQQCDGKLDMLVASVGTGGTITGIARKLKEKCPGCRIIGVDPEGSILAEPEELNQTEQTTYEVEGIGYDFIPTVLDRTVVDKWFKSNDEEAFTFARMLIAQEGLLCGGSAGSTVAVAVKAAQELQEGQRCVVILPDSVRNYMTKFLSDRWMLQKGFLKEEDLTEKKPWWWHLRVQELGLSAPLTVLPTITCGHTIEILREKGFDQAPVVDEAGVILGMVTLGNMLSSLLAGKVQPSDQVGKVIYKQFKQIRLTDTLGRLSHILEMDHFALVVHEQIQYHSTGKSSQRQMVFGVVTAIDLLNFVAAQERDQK

Homo sapiens [12] = organism: Homo sapiens; test: Selectivity ratio of IC50 for human CBS H203A mutant to IC50 for full-length GST-fused human CBS
[13] = molecular target: T2, Cystathionine beta-synthase (Homo sapiens) (UniProt P35520); test: Competitive inhibition of full-length GST-fused human CBS up to 10 uM using […] as substrate by Lineweaver-burk plot analysis
T2 sequence (whole entry): T1 sequence (P35520 whole entry)

[14] = molecular target: Cystathionine beta-synthase (Homo sapiens, UniProt P35520, T193A); test: Inhibition of human CBS T193A mutant assessed as reduction in H2S production using […] as substrate preincubated for 3 mins followed by substrate addition; method in brief: as §3
Cystathionine beta-synthase (Homo sapiens, UniProt P35520, T193A), sequence (P35520 whole entry T193A): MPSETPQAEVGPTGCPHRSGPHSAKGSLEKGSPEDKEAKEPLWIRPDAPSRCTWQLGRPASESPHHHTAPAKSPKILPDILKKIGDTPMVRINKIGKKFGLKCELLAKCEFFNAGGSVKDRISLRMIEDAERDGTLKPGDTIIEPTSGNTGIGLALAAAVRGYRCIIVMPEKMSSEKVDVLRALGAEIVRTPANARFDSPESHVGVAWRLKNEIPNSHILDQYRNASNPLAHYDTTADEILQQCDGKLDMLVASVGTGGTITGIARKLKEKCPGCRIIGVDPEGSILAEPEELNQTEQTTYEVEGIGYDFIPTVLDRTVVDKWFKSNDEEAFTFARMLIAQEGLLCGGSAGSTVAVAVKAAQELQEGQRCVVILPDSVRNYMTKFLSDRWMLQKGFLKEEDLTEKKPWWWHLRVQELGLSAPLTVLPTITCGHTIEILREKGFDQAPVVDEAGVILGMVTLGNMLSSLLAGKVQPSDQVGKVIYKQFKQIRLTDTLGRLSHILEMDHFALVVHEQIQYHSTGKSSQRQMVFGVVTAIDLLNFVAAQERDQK

HT-29 [15] = test: Induction of apoptosis in human HT-29 cells at 2 uM after 24 hrs by Annexin V-FITC/propidium iodide staining based flow cytometry relative to control; type: functional; method in brief: as §4
[16] = molecular target: Cystathionine beta-synthase (Homo sapiens, UniProt P35520, Y223A); test: Inhibition of human CBS Y223A mutant assessed as reduction in H2S production using 2 mM […] as substrate preincubated for 3 mins followed by substrate addition; method in brief: as §3
Cystathionine beta-synthase (Homo sapiens, UniProt P35520, Y223A), sequence (P35520 whole entry Y223A, the tested form may be a part): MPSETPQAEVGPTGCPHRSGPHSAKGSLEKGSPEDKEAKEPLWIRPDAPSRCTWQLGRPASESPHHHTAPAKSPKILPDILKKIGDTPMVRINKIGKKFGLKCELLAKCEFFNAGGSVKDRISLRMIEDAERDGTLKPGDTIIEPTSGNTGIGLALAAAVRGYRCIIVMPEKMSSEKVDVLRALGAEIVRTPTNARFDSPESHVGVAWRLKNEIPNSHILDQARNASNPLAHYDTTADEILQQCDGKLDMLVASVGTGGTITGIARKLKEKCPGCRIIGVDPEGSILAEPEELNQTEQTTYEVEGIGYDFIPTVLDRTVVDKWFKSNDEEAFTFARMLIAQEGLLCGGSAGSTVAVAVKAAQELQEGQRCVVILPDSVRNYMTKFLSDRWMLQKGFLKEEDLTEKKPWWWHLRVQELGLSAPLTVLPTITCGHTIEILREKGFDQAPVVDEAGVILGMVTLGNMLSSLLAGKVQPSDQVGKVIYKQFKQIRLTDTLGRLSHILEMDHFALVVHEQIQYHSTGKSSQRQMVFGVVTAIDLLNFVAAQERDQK

[17] = molecular target: T1, Cystathionine beta-synthase; test: Inhibition of full-length GST-fused human CBS assessed as reduction in H2S production using 20 mM […] as substrate preincubated for 3 mins followed by substrate addition
Method in brief: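 Same lead sulfide H2S assay on purified human wild-type CBS (5 μg, 50 mM HEPES pH 7.4, 5% DMSO, 0.4 mM lead nitrate, 37 °C), with cysteine raised to 20 mM and homocysteine kept at 2 mM. Lead sulfide read at 390 nm.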

[18] = molecular target: T1, Cystathionine beta-synthase; test: Inhibition of full-length GST-fused human CBS assessed as reduction in H2S production using 2 mM […] as substrate preincubated for 3 mins followed by substrate addition; method in brief: as §3
[19] = molecular target: Cystathionine beta-synthase (Homo sapiens, UniProt P35520, N194A); test: Inhibition of human CBS N194A mutant assessed as reduction in H2S production using 2 mM […] as substrate preincubated for 3 mins followed by substrate addition; method in brief: as §3
Cystathionine beta-synthase (Homo sapiens, UniProt P35520, N194A), sequence (P35520 whole entry N194A): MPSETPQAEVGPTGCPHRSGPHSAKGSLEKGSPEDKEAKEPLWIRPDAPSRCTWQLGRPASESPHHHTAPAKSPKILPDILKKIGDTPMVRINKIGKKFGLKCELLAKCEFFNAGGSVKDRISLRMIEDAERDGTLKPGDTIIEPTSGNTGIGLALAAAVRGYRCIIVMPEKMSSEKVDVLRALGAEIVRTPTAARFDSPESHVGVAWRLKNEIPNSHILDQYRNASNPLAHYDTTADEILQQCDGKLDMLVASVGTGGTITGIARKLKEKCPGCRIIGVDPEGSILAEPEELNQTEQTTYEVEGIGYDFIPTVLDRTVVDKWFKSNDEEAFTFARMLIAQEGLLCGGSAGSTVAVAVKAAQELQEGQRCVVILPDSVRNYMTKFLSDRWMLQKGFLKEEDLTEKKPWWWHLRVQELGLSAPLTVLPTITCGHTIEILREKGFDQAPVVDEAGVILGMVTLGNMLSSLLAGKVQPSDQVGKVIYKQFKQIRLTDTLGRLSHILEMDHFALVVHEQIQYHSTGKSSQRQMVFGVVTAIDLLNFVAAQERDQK

HT-29 [20] = test: Induction of apoptosis in human HT-29 cells at 1 uM after 24 hrs by Annexin V-FITC/propidium iodide staining based flow cytometry relative to control; type: functional; method in brief: as §4
[21] = Selectivity ratio of IC50 for human HT-29 cells harboring CBS SiRNA to IC50 for human HT-29 cells; type: functional
[22] = molecular target: T2, Cystathionine beta-synthase (Homo sapiens); test: Non-competitive inhibition of full-length GST-fused human CBS using […] as substrate by Lineweaver-burk plot analysis
Mus musculus [23] = test: Toxicity in BALB/c nude mouse xenografted with human HT-29 cells assessed as effect on body weight at 10 mg/kg, sc administered once daily for 6 days followed by 1 day interval and subsequent dosing for 6 days; type: organism-based; details: in vivo; method in brief: as §2
HT-29 [24] = test: Antitumor activity against human HT-29 cells xenografted in BALB/c nude mouse assessed as tumor growth inhibition at 10 mg/kg, sc administered once daily for 6 days followed by 1 day interval and subsequent dosing for 6 days; type: functional, organism-based; method in brief: as §2

Ratio IC50 (Homo sapiens [1]): 27 | IC50 (HT-29 [2]): 4.7 µM | IC50 [4]: 1.4 µM | IC50 (HT-29 [5]): 1.6 µM | IC50 [9]: 24 µM | IC50 [11]: 43 µM | Ratio IC50 (Homo sapiens [12]): 48 | inhibition [13]: Active | IC50 [14]: 11.2 µM | IC50 [16]: 16.9 µM | IC50 [17]: 5.5 µM | IC50 [18]: 0.9 µM | IC50 [19]: 18.7 µM
SMILES: COc1ccc([C@H]2Oc3cc(O)cc(O)c3C(=O)[C@@H]2[C@H]2C(=O)c3c(O)cc(O)cc3O[C@@H]2c2ccc(O)cc2)cc1 [SIKOKIANIN C]
Activity (HT-29 [3]): Dose-dependent effect | Activity (HT-29 [6]): 17.1% | Activity (HT-29 [7]): 46% | Activity (Mus musculus [8]): Non-Toxic | Activity (HT-29 [10]): Dose-dependent effect | Activity (HT-29 [15]): 31.5% | Activity (HT-29 [20]): 22% | Ratio IC50 [21]: 3

IC50 (HT-29 [2]): 287 µM | IC50 (HT-29 [5]): 159 µM | inhibition [22]: Active | IC50 [18]: 7.5 µM
SMILES: NOCC(=O)O [CARBOXYMETHOXYLAMINE]
Activity (HT-29 [7]): 44% | Activity (Mus musculus [23]): Non-Toxic | TGI (HT-29 [24]): Active
